Reference: ChEMBL document CHEMBL1128452, “Pseudodipeptide inhibitors of protein farnesyltransferase” (J Med Chem, 1995)
Peptide text beside a SMILES is read from it. * marks the point of attachment. NHPhenethyl = c1ccc(CCN*)cc1

Experiments:
[1] = target: Protein farnesyltransferase (Bos taurus, UniProt P29702+P49355); assay: In vitro concentration required to reduce Farnesyltransferase catalyzed incorporation of [3H]FPP into recombinant Ha-Ras protein by 50%; format: protein-complex assay
How it was run: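 Farnesyltransferase was purified from bovine brain and used at ca. 1 nM. It was incubated with compound, [³H]FPP and recombinant Harvey-Ras. Total protein was acid-precipitated and Ras-bound label counted by scintillation. IC50 is the concentration halving incorporation relative to a no-inhibitor control. Values are mean ± SEM of the stated number of determinations, or a single determination estimated reliable within 2-fold.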

NIH3T3 = assay: Highest nontoxic concentration for cultured NIH 3T3 cells assessed by MTT staining.; format: functional, Mus musculus
How it was run: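 NIH 3T3 cells exposed to compound for 48 h. Viability read by MTT staining. The value reported is the highest concentration the cells tolerated without toxicity.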

[2] = target: Geranylgeranyl transferase type I (Bos taurus, UniProt P29702+Q5EAD5); assay: Inhibition of bovine Geranylgeranyl transferase type I; format: protein-complex assay

SMILES	IC50 [1] [nM]	Cytotoxic endpoint (NIH3T3) [µM]	IC50 [2] [nM]
C[C@H](NC[C@@H](N)CS)C(=O)NCc1ccccc1	2000		
CCC(C)[C@H](NC[C@@H](N)CS)C(=O)NC(CO)Cc1ccccc1 (stereo partly specified)	370		
CCC(C)[C@H](NC[C@@H](N)CS)C(=O)NCc1ccc(OC)cc1 (stereo partly specified)	660	50	
CCC(C)[C@@H](CNCCc1ccccc1)NC(=O)[C@@H](N)CS (stereo partly specified)	9000		
CCC[C@H](NC[C@@H](N)CS)C(=O)NCc1ccccc1	600		
CCC(C)[C@H](NC[C@@H](N)CS)C(=O)NCc1cccc(Cl)c1Cl (stereo partly specified)	23	5	6800
CCC(C)[C@H](NC[C@@H](N)CS)C(=O)NCCC(C)C (stereo partly specified)			100000
CC[C@H](NC[C@@H](N)CS)C(=O)NCc1ccccc1	1100		
CCC(C)[C@H](NC[C@H](C)N)C(=O)NCCc1ccccc1 (stereo partly specified)	> 10000	>100	
CCC(C)[C@H](NC[C@@H](N)CS)C(=O)Nc1cccc(C)c1 (stereo partly specified)	46	25	6200
CCC(C)[C@H](NC[C@@H](N)CS)C(=O)NCc1cccc(C)c1 (stereo partly specified)	1000	25	
CCC(C)[C@H](NC[C@@H](N)CS)C(=O)NCc1ccc(C)cc1C (stereo partly specified)	120	10	30000
CCC(C)[C@H](NC[C@@H](N)CS)C(=O)NCc1ccc(Cl)cc1Cl (stereo partly specified)	97	10	10000
CCC(C)[C@H](NC[C@@H](N)CS)C(=O)Nc1ccccc1 (stereo partly specified)	70		
CCC(C)[C@H](NC[C@@H](N)CS)C(=O)NCc1ccc(S(N)(=O)=O)cc1 (stereo partly specified)	400	100	21000
CCC(C)[C@H](NC[C@@H](N)CS)C(=O)NCCc1ccccc1 (stereo partly specified)	707	10	
CCC(C)[C@@H](CNCCc1ccccc1)NC[C@@H](N)CS (stereo partly specified)		10	
CCC(C)[C@H](NC[C@@H](N)CS)C(=O)Nc1cccc(C)c1C (stereo partly specified)	40	10	8200
CCC(C)[C@H](NC(=O)CCS)C(=O)NCCc1ccccc1 (stereo partly specified)	> 10000	10	
CCC(C)[C@H](NC[C@@H](N)CS)C(=O)NCc1ccccc1 (stereo partly specified)	450		86000
CCC(C)[C@H](NC[C@@H](N)CS)C(=O)N(C)Cc1ccccc1 (stereo partly specified)	945		
CCCCN(Cc1ccccc1)C(=O)[C@@H](NC[C@@H](N)CS)C(C)CC (stereo partly specified)	1300		
CCC(C)[C@H](NC[C@@H](N)CS)C(=O)Nc1ccc(C)cc1C (stereo partly specified)	60	5	
CCCC[C@H](NC[C@@H](N)CS)C(=O)NCc1ccccc1	900		
CCC(C)[C@H](NC[C@@H](N)CS)C(=O)NCCCc1ccccc1 (stereo partly specified)	350		
CC[C@H](C)[C@H](NC(=O)[C@@H](N)CS)C(=O)NCCc1ccccc1 (H-Cys-Ile-NHPhenethyl)	1000	>100	
